PLK1 PBD inh: Plk1 polo box domain binding inhibitors, primary screen, biochemical, fluorescence polarization; Serine/threonine-protein kinase PLK1 (Homo sapiens), P53350; Plk1 PBD phosphopeptide binding; inhibition, %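 (tested at about 20 µM)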; actives 0.13% (n = 97,000); in the data active = inhibition above about 34%, passing the limit was not always enough
DAT uptake mod: changed hDAT dopamine uptake under cocaine IC80, either direction, primary screen, cocaine antagonist project, cell-based, LLC-PK1 hDAT, [14C]-dopamine uptake, MLSMR | actives 1.3% (n = 110,000) | B-score at 10 µM | AID 449768, 2010 | Sodium-dependent dopamine transporter (Homo sapiens), Q01959 | LLC-PK1 hDAT cells, [14C]-dopamine uptake with cocaine IC80; actives deviate in either direction;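 active = Z score or B-score, a plate-position-corrected score, falls beyond the plate's 99.7% confidence bounds, in either direction; inactive = both scores lie inside the 99.7% bounds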
LYP act: LYP phosphatase activators, primary screen, biochemical, DiFMUP fluorescence, 2 µM; AID 697, 2007; recombinant LYP; 0 = plate median, 100 = signal doubled; activation, % at 2 µM; Tyrosine-protein phosphatase non-receptor type 22 (Homo sapiens), Q9Y2R2; actives 0.11% (n = 96,000);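 active = activation at 2 µM above a set limit, the mean plus 5 SD, cut at about 37% in these data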
Rev-RRE block: HIV-1 Rev-RRE binding inhibitors, primary screen, biochemical, FRET, protein-RNA interaction | P05866 | Rev peptide-RRE RNA binding | inhibition, % at 8 µM | actives 0.79% (n = 97,000) | AID 704, 2007;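 active = inhibition above the screen-wide mean plus 3 SD, cut at about 35% in these data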
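Test system: Cy5-tagged RRE RNA duplex with fluorescein-tagged Rev peptide; Probe or stimulus: labelled Rev peptide; Schedule: 5 min preincubation and 15 min binding, 25 °C; Signal: FRET fluorescence readout; Evaluation: % inhibition from 671/540 nm acceptor-to-donor ratio, scaled between controls; Control set: DMSO and neomycin B.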
LYP inh 2: PTPN22 phosphatase inhibitors, primary screen, biochemical, DiFMUP fluorescence, 2 µM; Tyrosine-protein phosphatase non-receptor type 22 (Homo sapiens), Q9Y2R2; recombinant LYP catalytic domain; inhibition, % at 2 µM; actives 0.21% (n = 96,000);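 active = inhibition at 2 µM at or above a set limit, the screen mean plus 3 SD, cut at about 24% in these data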
PLK1 kinase inh: human PLK1 kinase inhibitors, primary screen, biochemical, TR-FRET | recombinant PLK1 kinase, TR-FRET peptide phosphorylation | Serine/threonine-protein kinase PLK1 (Homo sapiens), P53350 | actives 0.53% (n = 97,000) | inhibition, % at 10 µM | AID 619, 2007;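 active = inhibition of 50% or more in the single-concentration screen; inactive = inhibition below 50%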
Hits are given with their value; n = inactive; x = no result shown; [ ] = another dose, or the depositor's remark. Shown are actives, neighbours in structure and some others; about 2.7% of the full set was active somewhere.

SMILES	PLK1 PBD inh	DAT uptake mod	LYP act	Rev-RRE block	LYP inh 2	PLK1 kinase inh
O=C(COc1cccc(NC(=O)c2cccc([N+](=O)[O-])c2)c1)c1ccc(Br)cc1	n	n	n	n	n	n
CC(C)(C)c1ccc(Cn2nnc3c(=O)[nH]c(C4CCN(C(=O)Cc5cccs5)CC4)nc32)cc1	n	3.3	n	n	n	n
O=C1c2cccc3c([N+](=O)[O-])ccc(c23)C(=O)N1c1ccc(Cl)cn1	n	x	n	69	n	n
COC(=O)\C(C(C)=O)=C(/C=C/C=C/C=C/N(C)C)N(C)C	n	n	n	82	n	n
CC[C@H](C)[C@@H]1NC(=O)c2cc([N+](=O)[O-])cc(I)c2SC[C@@H](C(N)=O)NC(=O)[C@H](CCCCN)NC1=O	x	n	x	x	x	x
CC(SCCc1ccccn1)C(=O)O (stereo not given)	x	n	x	x	x	x
COc1ccc(C(OC(=O)c2ccco2)C(=O)NCC2CCCO2)cc1 (stereo not given)	n	-7.3	n	n	n	n
CCCNc1c(F)c(F)c2c(C)c3ccccc3nc2c1F	n	n	n	120.6[fluorescence artefact?]	n	n
CCOC(=O)Cc1csc(NC(=S)NC(=O)c2ccc(Cl)cc2)n1	n	n	n	n	26	n
Cc1ccccc1Nc1ncnc2c1cnn2-c1ccccc1	x	3.1	x	x	x	x
O=C(c1ccc2nc(N3CCOCC3)sc2c1)N1CCC(Cc2ccccc2)CC1	n	n	n	n	n	n
Cc1ccc(Cl)cc1N1CCN(C(=O)CCC(=O)O)CC1	x	-3	x	x	x	x
CS(=O)(=O)N(CCc1ccccc1)CC(=O)NCc1ccco1	n	n	n	n	n	n
COC(C[C@@H]1O[C@@H]1[C@@H](O)COCc1ccccc1)OC	x	n	x	x	x	x
Cc1nn(-c2ccccc2)c2sc(C(=O)OCc3nnc(-c4ccccc4)o3)cc12	n	x	n	n	n	n
Cc1cc(C(=O)COC(=O)c2ccccc2O)c(C)n1Cc1cccs1	n	n	n	n	n	n
O=C(NCC1CC1)C1(C(F)(F)F)CC(CCCO)CCCO1 (stereo not given)	x	n	x	x	x	x
O=S(=O)(N/N=C/c1cn(Cc2ccccc2)c2ccccc12)c1ccccc1	n	n	n	n	n	n
O=c1[nH]c2cc3c(cc2cc1C(c1nnnn1Cc1ccccc1)N1CCCCCC1)OCCO3 (stereo not given)	n	n	n	41	n	n
COc1ccccc1S(=O)Cc1ccc(C(=O)NC2CCCC2)o1 (stereo not given)	n	n	n	n	n	n
COCCNC(=O)c1ccc2c(=O)n(CCOC)c(=O)[nH]c2c1	n	-8.96	n	n	n	n
O=c1[nH]c2cc3c(cc2cc1CN(CCc1ccccc1)Cc1nnnn1CC1CCCO1)OCO3 (stereo not given)	n	n	n	41	n	n
O=C(Cc1cccs1)N1CCC(c2nc3c(nnn3Cc3ccccc3)c(=O)[nH]2)CC1	n	n	n	n	n	n
COC(=O)c1ccccc1NC(=O)c1noc2c1CCCC2	x	n	x	x	x	x
Cc1nn(C)cc1CNC(=O)c1cnn2c1NC(c1ccc(Br)cc1)CC2C(F)(F)F (stereo not given)	x	n	x	x	x	x
SMILES	PLK1 PBD inh	DAT uptake mod	LYP act	Rev-RRE block	LYP inh 2	PLK1 kinase inh
O=C(c1cccs1)c1no[n+]([O-])c1C(=O)c1cccs1	n	n	n	n	92	n
COc1cccc(Nc2nc(-c3sc(NC(=O)c4ccco4)nc3C)cs2)c1	n	n	n	n	n	n
CC1CCCN(Cc2c(O)ccc3c(=O)c(-c4nc5ccccc5s4)c(N)oc23)C1 (stereo not given)	n	2.5	n	n	n	n
CCc1ccc(OCC(=O)Nc2cc(S(=O)(=O)CC)ccc2O)cc1	n	x	n	n	n	n
O=C(O)c1ccc2c(c1)C(=O)N(c1ccc(Cl)cn1)C2=O	n	n	n	n	n	n
CCCCn1c(SCC2CCCO2)nc2cc(S(N)(=O)=O)ccc21 (stereo not given)	n	n	n	n	n	n
COc1ccc(-c2ccc(N)[n+](CCCC(=O)O)n2)cc1	x	n	x	x	x	x
CCOC(=O)Cc1csc(NC(=O)COc2ccc(N(C)S(=O)(=O)c3cccs3)cc2)n1	x	n	x	x	x	x
C=CC1=C2C=C(C3CC3)N(CCCN(CC)CC)C=C2C(=O)C(C)(OC(=O)c2ccco2)C1=O (stereo not given)	x	n	x	x	x	x
CC1CCCN(C(=O)CSCC(=O)N=c2sc3ccccc3n2C)C1 (stereo not given)	n	2.7	n	n	n	n
COc1ccc(C2NC3=C(CCC3)C3(C#N)C4(N=C(N)C23C#N)OCCO4)cc1 (stereo not given)	n	n	n	n	n	n
Cc1nn(CCC#N)c(NC(=O)c2ccc(Cl)cc2)c1P(=O)(Nc1ccc([N+](=O)[O-])cc1)N1CCOCC1 (stereo not given)	n	-5.6	n	n	n	n
CC1(O)C(=O)C=C2C=C(c3ccc(C#N)cc3)OC=C2C1=O (stereo not given)	x	n	x	x	x	x
COc1ccc(C(=O)NC(Cc2ccccc2)c2ccc3c(c2)OCCCO3)cc1 (stereo not given)	n	n	n	n	n	n
CCCN1CCC(=O)N([C@H](CSc2ccc(OC)cc2)Cc2ccccc2)CC1	x	2.5	x	x	x	x
O=C(CC1Oc2ccccc2NC1=O)NC1CCCC1 (stereo not given)	n	n	x	n	x	69.0
CCCc1n[nH]c2c1C(=O)C(C(=O)OC)C(C)(C)C2 (stereo not given)	x	n	x	x	x	x
CC(=O)n1cc([C@H]2C=C(C(=O)N3CCOCC3)O[C@@H](OCCCCO)C2)c2ccccc21	x	n	x	x	x	x
COc1ccc(NC(=S)NC(NC(=O)/C=C/c2ccccc2)C(Cl)(Cl)Cl)cc1 (stereo not given)	n	n	n	n	n	n
CCOC(=O)C(CC)(CC)C(=O)/C=C/c1cccc(Br)c1	n	n	n	n	n	n
CN(CC1CCCO1)S(=O)(=O)c1ccc(C(=O)Nc2nc(-c3ccccn3)cs2)cc1 (stereo not given)	n	2.73	n	n	n	n
CCc1nnc(NC(=O)c2sc3nc4cc(C)ccc4cc3c2N)s1	n	x	n	88[fluorescence artefact?]	n	n
Cc1noc(C)c1CSc1nnc(-c2ccccc2)n1N	n	-8.6	n	n	n	n

Screens: PubChem, several laboratories
